Experimental data taken from ChEMBL document CHEMBL1255388, “Antimalarial asexual stage-specific and gametocytocidal activities of HIV protease inhibitors” (Antimicrob Agents Chemother, 2010).
Active and inactive are the calls of the source. The calls are words filed in the database; no cut-off is given here.

Legend:
Assay type in all cases: functional, organism-based
Plasmodium falciparum [1] = assay: Antigametocyte activity against drug-resistant Plasmodium falciparum Dd2 trophozoites assessed as inhibition of parasite growth at 40 uM after 1 to 8 hrs
Method in brief: (§1)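 Synchronized P. falciparum cultures were drug-exposed at 0 (ring), 24 (trophozoite) or 36 h (schizont) post-synchronization. They were then washed, resuspended in drug-free medium and seeded with 0.5 μCi/well [3H]hypoxanthine for 40 h. Incorporation was compared with vehicle controls. Triplicate, on at least two separate occasions.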

Plasmodium falciparum [2] = assay: Antigametocyte activity against Plasmodium falciparum D10 schizonts assessed as inhibition of parasite growth at 40 uM after 1 to 8 hrs
Method in brief: (§2)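 Synchronized D10 cultures exposed to drug at 0 h (ring), 24 h (trophozoite) or 36 h (schizont) postsynchronization. After exposure, parasites washed, resuspended in drug-free medium and labelled with 0.5 μCi/well [3H]hypoxanthine for 40 h. Uptake compared with vehicle controls. Triplicate wells, repeated on at least two separate occasions.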

Plasmodium falciparum [3] = assay: Antigametocyte activity against Plasmodium falciparum harboring GFP-tagged Pfs16 protein assessed as reduction in number of gametocytes after 40 hrs by [3H]hypoxanthine incorporation assay
Plasmodium falciparum [4] = assay: Antimicrobial activity against chloroquine-sensitive Plasmodium falciparum D10 after 48 hrs; conditions: D10, 48 h
Method in brief: (§3)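 In vitro growth inhibition of P. falciparum asexual cultures. Concentrations giving 10, 50 and 90% inhibition (± SE) were obtained by nonlinear regression curve fitting. Each assay was run in triplicate on at least two separate occasions.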

Plasmodium falciparum [5] = assay: Antigametocyte activity against ring stage Plasmodium falciparum D10 assessed as inhibition of parasite growth at 150 uM after 1 to 8 hrs; method in brief: as §2
Plasmodium falciparum [6] = assay: Antimicrobial activity against Plasmodium falciparum harboring […]-tagged Pfs16 protein after 48 hrs; method in brief: as §3
Plasmodium falciparum [7] = assay: Antimicrobial activity against chloroquine-sensitive Plasmodium falciparum 3D7 after 48 hrs; conditions: 3D7, 48 h; method in brief: as §3
Plasmodium falciparum [8] = assay: Antigametocyte activity against Plasmodium falciparum D10 trophozoites assessed as inhibition of parasite growth at 40 uM after 1 to 8 hrs; method in brief: as §2
Plasmodium falciparum [9] = assay: Antigametocyte activity against drug-resistant ring stage Plasmodium falciparum Dd2 assessed as inhibition of parasite growth at 40 uM after 1 to 8 hrs; method in brief: as §1
Plasmodium falciparum [10] = assay: Antigametocyte activity against drug-resistant Plasmodium falciparum Dd2 schizonts assessed as inhibition of parasite growth at 40 uM after 1 to 8 hrs; method in brief: as §1
Plasmodium falciparum [11] = assay: Antigametocyte activity against ring stage Plasmodium falciparum D10 assessed as inhibition of parasite growth at 40 uM after 1 to 8 hrs; method in brief: as §2
Plasmodium falciparum [12] = assay: Antimicrobial activity against chloroquine-resistant Plasmodium falciparum Dd2 after 48 hrs; conditions: Dd2, 48 h; method in brief: as §3
Plasmodium falciparum [13] = assay: Antigametocyte activity against drug-resistant Plasmodium falciparum Dd2 schizonts assessed as inhibition of parasite growth at 20 uM after 1 to 8 hrs; method in brief: as §1
Plasmodium falciparum [14] = assay: Antigametocyte activity against Plasmodium falciparum D10 trophozoites assessed as inhibition of parasite growth at 20 uM after 1 to 8 hrs; method in brief: as §2
Plasmodium falciparum [15] = assay: Antigametocyte activity against drug-resistant Plasmodium falciparum Dd2 trophozoites assessed as inhibition of parasite growth at 20 uM after 1 to 8 hrs; method in brief: as §1
Plasmodium falciparum [16] = assay: Antigametocyte activity against drug-resistant ring stage Plasmodium falciparum Dd2 assessed as inhibition of parasite growth at 20 uM after 1 to 8 hrs; method in brief: as §1
Plasmodium falciparum [17] = assay: Antigametocyte activity against ring stage Plasmodium falciparum D10 assessed as inhibition of parasite growth at 20 uM after 1 to 8 hrs; method in brief: as §2
Plasmodium falciparum [18] = assay: Antigametocyte activity against Plasmodium falciparum D10 schizonts assessed as inhibition of parasite growth at 20 uM after 1 to 8 hrs; method in brief: as §2
Plasmodium falciparum [19] = assay: Antigametocyte activity against Plasmodium falciparum harboring GFP-tagged Pfs16 protein assessed as inhibition of [3H]hypoxanthine incorporation after 40 hrs
Plasmodium falciparum [20] = assay: Antigametocyte activity against drug-resistant ring stage Plasmodium falciparum Dd2 assessed as inhibition of parasite growth at 150 uM after 1 to 8 hrs; method in brief: as §1
Plasmodium falciparum [21] = assay: Antigametocyte activity against drug-resistant Plasmodium falciparum Dd2 schizonts assessed as inhibition of parasite growth at 150 uM after 1 to 8 hrs; method in brief: as §1
Plasmodium falciparum [22] = assay: Antigametocyte activity against Plasmodium falciparum D10 trophozoites assessed as inhibition of parasite growth at 150 uM after 1 to 8 hrs; method in brief: as §2
Plasmodium falciparum [23] = assay: Antigametocyte activity against drug-resistant Plasmodium falciparum Dd2 trophozoites assessed as inhibition of parasite growth at 150 uM after 1 to 8 hrs; method in brief: as §1
Plasmodium falciparum [24] = assay: Antigametocyte activity against Plasmodium falciparum D10 schizonts assessed as inhibition of parasite growth at 150 uM after 1 to 8 hrs; method in brief: as §2
Plasmodium falciparum [25] = assay: Antigametocyte activity against Plasmodium falciparum D10 trophozoites assessed as inhibition of parasite growth at 50 nM after 1 to 8 hrs; method in brief: as §2
Plasmodium falciparum [26] = assay: Antigametocyte activity against drug-resistant ring stage Plasmodium falciparum Dd2 […] assessed as inhibition of parasite growth at 50 nM after 1 to 8 hrs; method in brief: as §1
Plasmodium falciparum [27] = assay: Antigametocyte activity against Plasmodium falciparum D10 schizonts assessed as inhibition of parasite growth at 50 nM after 1 to 8 hrs; method in brief: as §2
Plasmodium falciparum [28] = assay: Antigametocyte activity against ring stage Plasmodium falciparum D10 assessed as inhibition of parasite growth at 50 nM after 1 to 8 hrs; method in brief: as §2
Plasmodium falciparum [29] = assay: Antigametocyte activity against drug-resistant Plasmodium falciparum Dd2 trophozoites assessed as inhibition of parasite growth at 50 nM after 1 to 8 hrs; method in brief: as §1
Plasmodium falciparum [30] = assay: Antigametocyte activity against drug-resistant Plasmodium falciparum Dd2 schizonts assessed as inhibition of parasite growth at 50 nM after 1 to 8 hrs; method in brief: as §1

**Q.** For `CC(C)(C)NC(=O)[C@@H]1C[C@@H]2CCCC[C@@H]2CN1C[C@@H](O)[C@H](Cc1ccccc1)NC(=O)[C@H](CC(N)=O)NC(=O)c1ccc2ccccc2n1`, which inhibition (Plasmodium falciparum [1]) is on record?
**A.** Its inhibition is “Active”.

**Q.** And the inhibition (Plasmodium falciparum [2])?
**A.** Its inhibition is “inactive”.

**Q.** What about the inhibition (Plasmodium falciparum [3]) of the same compound?
**A.** The inhibition was “Dose-dependent effect”.

**Q.** And the EC50 (Plasmodium falciparum [4])?
**A.** The EC50 was 3000 nM.

**Q.** What about the inhibition (Plasmodium falciparum [5]) of the same compound?
**A.** Its inhibition is “Active”.

**Q.** And the EC50 (Plasmodium falciparum [6])?
**A.** The EC50 was 5000 nM.

**Q.** What about the EC50 (Plasmodium falciparum [7]) of the same compound?
**A.** Its EC50 is 3000 nM.

**Q.** And the inhibition (Plasmodium falciparum [8])?
**A.** The inhibition was “Active”.

**Q.** What about the inhibition (Plasmodium falciparum [9]) of the same compound?
**A.** Its inhibition is “inactive”.

**Q.** What about the inhibition (Plasmodium falciparum [10]) of the same compound?
**A.** Its inhibition is “Active”.

**Q.** What about the inhibition (Plasmodium falciparum [11]) of the same compound?
**A.** The inhibition was “inactive”.

**Q.** For `CC(C)CN(C[C@@H](O)[C@H](Cc1ccccc1)NC(=O)O[C@H]1CO[C@H]2OCC[C@H]21)S(=O)(=O)c1ccc(N)cc1`, which EC50 (Plasmodium falciparum [12]) is on record?
**A.** Its EC50 is 70000 nM.

**Q.** How did the inhibition (Plasmodium falciparum [13]) turn out when `Cc1cccc(C)c1OCC(=O)N[C@@H](Cc1ccccc1)[C@@H](O)C[C@H](Cc1ccccc1)NC(=O)[C@H](C(C)C)N1CCCNC1=O` [LOPINAVIR] was run?
**A.** Its inhibition is “Active”.

**Q.** What about the inhibition (Plasmodium falciparum [3]) of the same compound?
**A.** The inhibition was “Dose-dependent effect”.

**Q.** What about the EC50 (Plasmodium falciparum [4]) of the same compound?
**A.** Its EC50 is 2000 nM.

**Q.** And the inhibition (Plasmodium falciparum [14])?
**A.** Its inhibition is “Active”.

**Q.** And the inhibition (Plasmodium falciparum [15])?
**A.** The inhibition was “Active”.

**Q.** And the inhibition (Plasmodium falciparum [16])?
**A.** The inhibition was “inactive”.

**Q.** And the EC50 (Plasmodium falciparum [6])?
**A.** Its EC50 is 3000 nM.

**Q.** What about the EC50 (Plasmodium falciparum [7]) of the same compound?
**A.** The EC50 was 2000 nM.

**Q.** And the inhibition (Plasmodium falciparum [17])?
**A.** The inhibition was “inactive”.

**Q.** What about the inhibition (Plasmodium falciparum [18]) of the same compound?
**A.** The inhibition was “Active”.

**Q.** How did the inhibition (Plasmodium falciparum [19]) turn out when `CCC[C@@]1(CCc2ccccc2)CC(O)=C([C@H](CC)c2cccc(NS(=O)(=O)c3ccc(C(F)(F)F)cn3)c2)C(=O)O1` was run?
**A.** The inhibition was “Active”.

**Q.** And the inhibition (Plasmodium falciparum [20])?
**A.** Its inhibition is “inactive”.

**Q.** What about the EC50 (Plasmodium falciparum [12]) of the same compound?
**A.** Its EC50 is 21000 nM.

**Q.** What about the inhibition (Plasmodium falciparum [3]) of the same compound?
**A.** Its inhibition is “Dose-dependent effect”.

**Q.** What about the EC50 (Plasmodium falciparum [4]) of the same compound?
**A.** The EC50 was 12000 nM.

**Q.** And the inhibition (Plasmodium falciparum [21])?
**A.** The inhibition was “Active”.

**Q.** And the inhibition (Plasmodium falciparum [5])?
**A.** Its inhibition is “inactive”.

**Q.** And the inhibition (Plasmodium falciparum [22])?
**A.** The inhibition was “Active”.

**Q.** What about the EC50 (Plasmodium falciparum [6]) of the same compound?
**A.** Its EC50 is 18000 nM.

**Q.** And the EC50 (Plasmodium falciparum [7])?
**A.** Its EC50 is 20000 nM.

**Q.** What about the inhibition (Plasmodium falciparum [23]) of the same compound?
**A.** The inhibition was “Active”.

**Q.** And the inhibition (Plasmodium falciparum [24])?
**A.** The inhibition was “Active”.

**Q.** Which results are given for `CCN(CC)CCCC(C)Nc1ccnc2cc(Cl)ccc12` (configuration not stated) [CHLOROQUINE]?
**A.** inhibition (Plasmodium falciparum [25]): Active; inhibition (Plasmodium falciparum [26]): inactive; EC50 (Plasmodium falciparum [4]): 23 nM; inhibition (Plasmodium falciparum [27]): Active; inhibition (Plasmodium falciparum [28]): inactive; EC50 (Plasmodium falciparum [6]): 23 nM; EC50 (Plasmodium falciparum [7]): 25 nM; inhibition (Plasmodium falciparum [29]): Active; inhibition (Plasmodium falciparum [30]): Active

**Q.** Which inhibition (Plasmodium falciparum [3]) does the source give for `CC(C)c1nc(CN(C)C(=O)N[C@H](C(=O)N[C@@H](Cc2ccccc2)C[C@H](O)[C@H](Cc2ccccc2)NC(=O)OCc2cncs2)C(C)C)cs1` [RITONAVIR] here?
**A.** Its inhibition is “Dose-dependent effect”.

**Q.** And the EC50 (Plasmodium falciparum [4])?
**A.** Its EC50 is 3000 nM.

**Q.** What about the EC50 (Plasmodium falciparum [6]) of the same compound?
**A.** The EC50 was 5000 nM.

**Q.** And the EC50 (Plasmodium falciparum [7])?
**A.** The EC50 was 3000 nM.
